Measurements: ChEMBL document CHEMBL1142550, “Thiopyrano[2,3-e]indol-2-ones: angelicin heteroanalogues with potent photoantiproliferative activity” (Bioorg Med Chem, 2008)
The source made the active and inactive calls. The calls are words filed in the database; no cut-off is given here.

What was measured:
Escherichia coli [1] = assay: Induction of DNA photodamage of Escherichia coli pBR322 exposed to 3.5 J/cm'2 UVA irradiation
Procedure, shortened: (§1)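 pBR322 supercoiled plasmid (100 ng) in 10 mM phosphate buffer pH 7.2 irradiated with UVA (365 nm, 4.0 mW cm⁻²; 3.5 J cm⁻²) at [DNA]/[drug] ratios 1, 2 and 4. Aliquots were then incubated at 37 °C with Fpg or Endo III. Scavenger runs used drug ratio 1 with mannitol 10 mM, GSH 1 mM or NaN₃ 10 mM. Samples were run on 1% agarose in TAE, 70 V, 4 h. Read-out was % form II by densitometry, mean ± SEM of three independent experiments.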

Escherichia coli [2] = assay: Induction of DNA photodamage of Escherichia coli pBR322 exposed to 3.5 J/cm'2 UVA irradiation in presence of formamidopyrimidine DNA glycosylase; procedure, shortened: as §1
Escherichia coli [3] = assay: Induction of DNA photodamage of Escherichia coli pBR322 exposed to 3.5 J/cm'2 UVA irradiation in presence of endonuclease 3; procedure, shortened: as §1
Escherichia coli [4] = assay: Induction of DNA photodamage of Escherichia coli pBR322 exposed to 3.5 J/cm'2 UVA irradiation in presence of mannitol; procedure, shortened: as §1
Escherichia coli [5] = assay: Induction of DNA photodamage of Escherichia coli pBR322 exposed to 3.5 J/cm'2 UVA irradiation in presence of sodium azide; procedure, shortened: as §1
Escherichia coli [6] = assay: Induction of DNA photodamage of Escherichia coli pBR322 exposed to 3.5 J/cm'2 UVA irradiation in presence of reduced glutathione; procedure, shortened: as §1
Jurkat [7] = assay: Photocytotoxicity against human JURKAT cells treated 30 mins before 2.5 J/cm'2 UVA irradiation measured after 72 hrs by MTT assay; format: functional, cell-based; conditions: light or radiation study
Jurkat [8] = assay: Photocytotoxicity against human JURKAT cells treated 30 mins before 3.75 J/cm'2 UVA irradiation measured after 72 hrs by MTT assay; format: functional, cell-based; conditions: light or radiation study
HT-1080 [9] = assay: Photocytotoxicity against human HT1080 cells treated 30 mins before 2.5 J/cm'2 UVA irradiation measured after 72 hrs by MTT assay; format: functional, cell-based; conditions: HT-1080, light or radiation study
HT-1080 [10] = assay: Photocytotoxicity against human HT1080 cells treated 30 mins before 3.75 J/cm'2 UVA irradiation measured after 72 hrs by MTT assay; format: functional, cell-based; conditions: HT-1080, light or radiation study
[11] = Photocytotoxicity against human NCTC 2544 cells treated 30 mins before 2.5 J/cm'2 UVA irradiation measured after 72 hrs by MTT assay; format: functional, cell-based; conditions: NCTC-2544, light or radiation study
[12] = Photocytotoxicity against human NCTC 2544 cells treated 30 mins before 3.75 J/cm'2 UVA irradiation measured after 72 hrs by MTT assay; format: functional, cell-based; conditions: NCTC-2544, light or radiation study
LoVo [13] = assay: Photocytotoxicity against human LoVo cells at 1.25 uM treated 30 mins before 2.5 J/cm'2 UVA irradiation measured after 72 hrs by MTT assay in presence of reduced glutathione; format: functional, cell-based
Procedure, shortened: (§2)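 LoVo cells were seeded at 5×10³ per well in Ham's F12/10% FCS. Drug 1.25 μM was given with an additive: BHA 10⁻⁵ M, DMTU 1 mM, GSH 1 mM or NaN₃ 10 mM. After 30 min in HBSS at 37 °C, cells received UVA 2.5 J cm⁻², and MTT viability was read 72 h later.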

LoVo [14] = assay: Photocytotoxicity against human LoVo cells at 1.25 uM treated 30 mins before 2.5 J/cm'2 UVA irradiation measured after 72 hrs by MTT assay in presence of 2,6-di-t-butylhydroxyanisole; format: functional, cell-based; procedure, shortened: as §2
LoVo [15] = assay: Photocytotoxicity against human LoVo cells at 1.25 uM treated 30 mins before 2.5 J/cm'2 UVA irradiation measured after 72 hrs by MTT assay in presence of N-N'-dimethylthiourea; format: functional, cell-based; procedure, shortened: as §2
LoVo [16] = assay: Photocytotoxicity against human LoVo cells at 1.25 uM treated 30 mins before 2.5 J/cm'2 UVA irradiation measured after 72 hrs by MTT assay in presence of sodium azide; format: functional, cell-based; procedure, shortened: as §2
Jurkat [17] = assay: Induction of apoptosis in human JURKAT cells assessed as annexin V positive cells treated 30 mins before 2.5 J/cm'2 UVA irradiation measured after 24 hrs by flow cytometry; format: functional, cell-based
Procedure, shortened: (§3)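 Jurkat cells were exposed to drug in HBSS pH 7.2 (from DMSO stock) for 30 min at 37 °C, then given UVA 2.5 J cm⁻² (365 nm) at several concentrations. After 24 h, cells were stained with Annexin V-FITC plus propidium iodide and analysed by flow cytometry (ex 488 nm; em 525 nm FITC, 560–680 nm PI).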

Jurkat [18] = assay: Induction of necrosis in human JURKAT cell sat 5.0 uM treated 30 mins before 2.5 J/cm'2 UVA irradiation measured after 24 hrs; format: functional; procedure, shortened: as §3
Jurkat [19] = assay: Induction of apoptosis in human JURKAT cells assessed as reduction in mitochondrial membrane potential at 5 uM treated 30 mins before 2.5 J/cm'2 UVA irradiation measured after 24 hrs by flow cytometry; format: functional, cell-based
Procedure, shortened: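 Jurkat cells were treated with drug at 5 μM and UVA 2.5 J cm⁻², then sampled at different times after irradiation. Cells were resuspended in HBSS with JC-1 2.5 μM for 10 min at 37 °C, then analysed by flow cytometry. Values are mean ± SEM of three experiments.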

Jurkat [20] = assay: Induction of apoptosis in human JURKAT cells assessed as increase in reactive oxygen species release treated 30 mins before 2.5 J/cm'2 UVA irradiation measured after 24 hrs by hydroethidine staining; format: functional, cell-based
Procedure, shortened: (§4)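 Jurkat cells were irradiated (UVA 2.5 J cm⁻²) with drug at several concentrations. At 24 h they were resuspended in HBSS with hydroethidine 0.1 μM, DCFDA 2.5 μM or NAO 5.0 μM for 30 min at 37 °C. Flow cytometry used ex 488 nm, em 585 nm (HE) or 530 nm (DCFDA, NAO). Values are means ± SEM, n=3.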

Jurkat [21] = assay: Induction of apoptosis in human JURKAT cells assessed as increase in reactive oxygen species release treated 30 mins before 2.5 J/cm'2 UVA irradiation measured after 24 hrs by DCFDA staining; format: functional, cell-based; procedure, shortened: as §4
Jurkat [22] = assay: Induction of apoptosis in human JURKAT cells assessed as increase in cardiolipin oxidation treated 30 mins before 2.5 J/cm'2 UVA irradiation measured after 24 hrs by N-nonyl acridine orange staining; format: functional, cell-based; procedure, shortened: as §4
Jurkat [23] = assay: Induction of apoptosis in human JURKAT cells assessed as decrease in intracellular GSH levels treated 30 mins before 2.5 J/cm'2 UVA irradiation measured after 24 hrs by flow cytometry; format: functional, cell-based
Procedure, shortened: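 Jurkat cells were irradiated (2.5 J cm⁻²) with drug at several concentrations. At 24 h cells were harvested and incubated with monobromobimane 50 μM for 10 min at 37 °C. GS-mBBr was measured by flow cytometry (ex 354, em 450). Values are mean ± SEM, n=3.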

Jurkat [24] = assay: Induction of apoptosis in human JURKAT cells assessed as lysosomal damage treated 30 mins before 2.5 J/cm'2 UVA irradiation measured after 24 hrs by flow cytometry; format: functional, cell-based
Procedure, shortened: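 Jurkat cells were irradiated (2.5 J cm⁻²) with drug at several concentrations. At 24 h cells were stained with acridine orange 5 μg/mL for 15 min at 37 °C, washed, and analysed by flow cytometry (ex 488, em 546 nm).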

Jurkat [25] = assay: Induction of apoptosis in human JURKAT cells supernatant assessed as lipid peroxidation treated 30 mins before 2.5 J/cm'2 UVA irradiation measured after 24 hrs by thiobarbituric acid assay; format: functional, cell-based
Procedure, shortened: (§5)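 Cells were grown 2 days to confluence, then irradiated in HBSS with drug 10 μM at varied UVA doses. At 24 h, the TBA test was run on supernatant and on cell homogenates. Malonaldehyde was quantified against a 1,1,3,3-tetraethoxypropane standard and expressed as nmol TBARS per total protein.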

Jurkat [26] = assay: Induction of apoptosis in human JURKAT cells homogenate assessed as lipid peroxidation treated 30 mins before 2.5 J/cm'2 UVA irradiation measured after 24 hrs by thiobarbituric acid assay; format: functional, cell-based; procedure, shortened: as §5
Erythrocyte = assay: Induction of protein photodamage of human erythrocyte ghost plasmatic membrane assessed as disappearance of the spectrin subunit bands at 10 uM treated 30 mins before 2.5 J/cm'2 UVA irradiation by electrophoresis; format: cell-based
Procedure, shortened: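 Erythrocyte ghost membranes (1.0 mg/ml protein) were irradiated with drug at increasing UVA doses.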

Nucleic Acid [27] = assay: Induction of DNA photodamage of salmon testes DNA assessed as DNA intercalation by linear dichroism; format: nucleic-acid assay; conditions: Salmonidae
Procedure, shortened: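 Linear dichroism in a flow cell with salmon testes DNA at 2.27 mM in phosphate buffer, ligand/DNA r = 0, 0.02 and 0.04. Absorbance spectra were recorded alongside.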

Nucleic Acid [28] = assay: Induction of DNA photodamage of salmon testes DNA assessed as DNA intercalation by circular dichroism; format: nucleic-acid assay; conditions: Salmonidae
Procedure, shortened: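 Circular dichroism of salmon testes DNA (2 μM) with ligand at ligand/DNA ratios 0.02 and 0.04 in phosphate buffer. Spectra are the average of 4 scans.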

Jurkat [29] = assay: Induction of apoptosis in human JURKAT cells assessed as caspase 3 activation treated 30 mins before 2.5 J/cm'2 UVA irradiation measured after 24 hrs by colorimetric assay
HL-60 [30] = assay: Photocytotoxicity against human HL-60 cells treated 30 mins before 2.5 J/cm'2 UVA irradiation measured after 72 hrs by MTT assay; format: functional, cell-based; conditions: HL-60, light or radiation study
HL-60 [31] = assay: Photocytotoxicity against human HL-60 cells treated 30 mins before 3.75 J/cm'2 UVA irradiation measured after 72 hrs by MTT assay; format: functional, cell-based; conditions: HL-60, light or radiation study
LoVo [32] = assay: Photocytotoxicity against human LoVo cells treated 30 mins before 2.5 J/cm'2 UVA irradiation measured after 72 hrs by MTT assay; format: functional, cell-based; conditions: light or radiation study
LoVo [33] = assay: Photocytotoxicity against human LoVo cells treated 30 mins before 3.75 J/cm'2 UVA irradiation measured after 72 hrs by MTT assay; format: functional, cell-based; conditions: light or radiation study

## Cc1cc2c3sc(=O)ccc3ccc2n1C
Escherichia coli [1]
  Activity: inactive
Escherichia coli [2]
  Activity: Active
Escherichia coli [3]
  Activity: Active
Escherichia coli [4]
  Activity: inactive
Escherichia coli [5]
  Activity: inactive
Escherichia coli [6]
  Activity: inactive
Jurkat [7]
  IC50: 500 nM
Jurkat [8]
  IC50: 200 nM
HT-1080 [9]
  IC50: 900 nM
HT-1080 [10]
  IC50: 600 nM
[11]
  IC50: 2100 nM
[12]
  IC50: 1600 nM
LoVo [13]
  Activity: inactive
LoVo [14]
  Activity: inactive
LoVo [15]
  Activity: inactive
LoVo [16]
  Activity: Active
Jurkat [17]
  Activity: Dose-dependent effect
Jurkat [18]
  Activity: 2%
Jurkat [19]
  Activity: Active
Jurkat [20]
  Activity: Active
Jurkat [21]
  Activity: Active
Jurkat [22]
  Activity: Active
Jurkat [23]
  Activity: Dose-dependent effect
Jurkat [24]
  Activity: Active
Jurkat [25]
  Activity: Active
Jurkat [26]
  Activity: Active
Erythrocyte
  Activity: Active
Nucleic Acid [27]
  Activity: inactive
Nucleic Acid [28]
  Activity: inactive
Jurkat [29]
  Activity: Active

## COc1c2occc2cc2ccc(=O)oc12 [METHOXSALEN]
Jurkat [7]
  IC50: 1200 nM
HT-1080 [10]
  IC50: 1900 nM
[11]
  IC50: 5500 nM
[12]
  IC50: 900 nM

## Cc1cc2c3sc(=O)ccc3ccc2n1-c1ccccc1
HL-60 [30]
  IC50: 2600 nM
HL-60 [31]
  IC50: 1300 nM
Jurkat [7]
  IC50: 2500 nM
Jurkat [8]
  IC50: 3500 nM
HT-1080 [9]
  IC50: 5400 nM
HT-1080 [10]
  IC50: 2000 nM
LoVo [32]
  IC50: 5100 nM
LoVo [33]
  IC50: 4200 nM
[11]
  IC50: 17000 nM
[12]
  IC50: 14800 nM

## Cc1cc2c(n1Cc1ccccc1)CCc1ccc(=O)sc1-2
HL-60 [30]
  IC50: 4000 nM
Jurkat [7]
  IC50: 4000 nM
Jurkat [8]
  IC50: 2200 nM
HT-1080 [9]
  IC50: 11200 nM
HT-1080 [10]
  IC50: 9800 nM
LoVo [32]
  IC50: > 20000 nM
[11]
  IC50: > 20000 nM
[12]
  IC50: > 20000 nM
